From ChEMBL document CHEMBL1125516, “TSAO analogues. Stereospecific synthesis and anti-HIV-1 activity of 1-[2',5'-bis-O-(tert-butyldimethylsilyl)-beta-D-ribofuranosyl]-3'-spiro -5''- (4''-amino-1'',2''-oxathiole 2'',2''-dioxide) pyrimidine and pyrimidine-modified nucleosides” (J Med Chem, 1992)

Columns and labels:
MT4 [1] = experiment: Concentration required to inhibit HIV-1 induced cytopathicity in MT-4 cells by 50%; type: functional, cell-based; conditions: Homo sapiens
Summary of the method: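 HIV-1 IIIB-infected human MT-4 cells (HTLV-1-transformed), 5 x 10^5 cells/mL, infected at 100 CCID50 per mL of cell suspension, then mixed with compound dilutions. After 5 days, viable cells were counted by trypan blue staining in a blood-cell-counting chamber. EC50 is the concentration […]. Values are means of at least three to five independent experiments.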

[2] = Selectivity index was defined as the ratio of CC50 to EC50; type: functional
Summary of the method: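 The ratio is CC50/EC50. Both come from MT-4 cells at 5 × 10^5 cells/mL, mixed 1:1 with compound dilutions for 5 days, with viable cells counted by trypan blue. EC50 used cells infected with HIV-1 (IIIB) at 100 CCID50 per mL. CC50 used mock-infected cells. […] Values are means of three to five experiments.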

MT4 [3] = experiment: Cytotoxic concentration required to reduce MT-4 cell viability by 50%; type: functional; conditions: Homo sapiens
Summary of the method: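 MT-4 cells (HTLV-1-transformed human T-lymphocytes) at 5 × 10^5 cells/mL were mock-infected and mixed 1:1 with serial dilutions of compound. After 5 days, viable cells were counted by trypan blue exclusion in a blood-cell-counting chamber. CC50 is the concentration reducing viable cell number by 50%. Values are means of at least three to five independent experiments.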

| SMILES | EC50 (MT4 [1]) [µM] | Selectivity index [2] | CC50 (MT4 [3]) [µM] |
| --- | --- | --- | --- |
| C=CCn1c(=O)ccn([C@@H]2O[C@H](CO[Si](C)(C)C(C)(C)C)[C@@]3(OS(=O)(=O)C=C3N)[C@H]2O[Si](C)(C)C(C)(C)C)c1=O | 0.615 | 15 | 8.9 |
| Cc1cn([C@@H]2O[C@H](CO[Si](C)(C)C(C)(C)C)[C@@]3(OS(=O)(=O)C=C3N)[C@H]2O[Si](C)(C)C(C)(C)C)c(=O)n(C)c1=O | 0.059 | 4090 | 240 |
| CCn1c(=O)c(C)cn([C@@H]2O[C@H](CO[Si](C)(C)C(C)(C)C)[C@@]3(OS(=O)(=O)C=C3N)[C@H]2O[Si](C)(C)C(C)(C)C)c1=O | 0.123 | 1000 | 123 |
| CC(C)=CCn1c(=O)c(C)cn([C@@H]2O[C@H](CO[Si](C)(C)C(C)(C)C)[C@@]3(OS(=O)(=O)C=C3N)[C@H]2O[Si](C)(C)C(C)(C)C)c1=O | 0.377 | 183 | 69 |
| C=CCn1c(=O)c(C)cn([C@@H]2O[C@H](CO[Si](C)(C)C(C)(C)C)[C@@]3(OS(=O)(=O)C=C3N)[C@H]2O[Si](C)(C)C(C)(C)C)c1=O | 0.233 | > 1420 |  |
| CC(C)=CCN1Cc2cccc3[nH]c(=S)n(c23)C[C@@H]1C | 0.076 | > 1050 | > 80 |
| Cc1cn([C@@H]2O[C@H](COC(=O)c3ccccc3)[C@@]3(OS(=O)(=O)C=C3N)[C@H]2O[Si](C)(C)C(C)(C)C)c(=O)[nH]c1=O | > 15 | < 2.5 | 36 |
| CC(C)(C)[Si](C)(C)OC[C@H]1O[C@@H](n2ccc(N)nc2=O)[C@H](O[Si](C)(C)C(C)(C)C)[C@]12OS(=O)(=O)C=C2N | 1 | > 360 | > 360 |
| Cc1cn([C@@H]2O[C@H](CO[Si](C)(C)C(C)(C)C)C3(OS(=O)(=O)C=C3N)[C@H]2O[Si](C)(C)C(C)(C)C)c(=O)[nH]c1=O (some centres undefined) | 0.06 |  | 14 |
| Cc1cn([C@@H]2O[C@H](CO[Si](C)(C)C(C)(C)C)[C@@]3(OS(=O)(=O)C=C3N)[C@H]2O[Si](C)(C)C(C)(C)C)c(=O)nc1N | 0.127 | 246 | 31 |
| Cc1cn([C@@H]2O[C@H](CO)[C@@]3(OS(=O)(=O)C=C3N)[C@H]2O[Si](C)(C)C(C)(C)C)c(=O)[nH]c1=O | > 80 | < 2.5 | 229 |
| Cc1ccnc2c1NC(=O)c1cccnc1N2C1CC1 [NEVIRAPINE] | 0.128 | > 625 | > 80 |
| CC(=O)O[C@H]1[C@H](n2cc(C)c(=O)[nH]c2=O)O[C@H](COC(=O)c2ccccc2)[C@@]12OS(=O)(=O)C=C2N | > 200 |  | > 200 |
| CC(C)(C)[Si](C)(C)OC[C@H]1O[C@@H](n2ccc(=O)[nH]c2=O)[C@H](O[Si](C)(C)C(C)(C)C)C12OS(=O)(=O)C=C2N (some centres undefined) | 0.206 | 73 | 15 |
